Only some compounds are listed: those with a hit (about 2.2% of all), similar ones and a draw of the others.
FXIIa inh: blocks human coagulation factor XIIa protease activity; AID 800; P00748; purified FXIIa, Boc-QGR-AMC fluorogenic substrate, 2 h; 220,000 compounds, 0.3% hits; inhibition, % at 5 µM; in the data active = inhibition above about 40%;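 note: 0% = enzyme with no compound and 100% = blank without enzyme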
Target sequence (P00748 20-372 limits assumed): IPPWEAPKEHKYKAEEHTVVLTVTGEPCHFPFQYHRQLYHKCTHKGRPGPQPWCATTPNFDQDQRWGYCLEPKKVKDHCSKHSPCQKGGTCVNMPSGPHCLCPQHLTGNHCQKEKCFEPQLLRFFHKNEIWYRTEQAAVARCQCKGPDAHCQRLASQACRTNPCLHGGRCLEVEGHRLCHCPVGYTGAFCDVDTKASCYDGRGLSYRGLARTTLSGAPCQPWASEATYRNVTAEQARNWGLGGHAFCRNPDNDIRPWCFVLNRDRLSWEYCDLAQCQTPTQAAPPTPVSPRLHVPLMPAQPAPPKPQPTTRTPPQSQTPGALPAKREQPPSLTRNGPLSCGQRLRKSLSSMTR
Target sequence (P00748 373-615 limits assumed): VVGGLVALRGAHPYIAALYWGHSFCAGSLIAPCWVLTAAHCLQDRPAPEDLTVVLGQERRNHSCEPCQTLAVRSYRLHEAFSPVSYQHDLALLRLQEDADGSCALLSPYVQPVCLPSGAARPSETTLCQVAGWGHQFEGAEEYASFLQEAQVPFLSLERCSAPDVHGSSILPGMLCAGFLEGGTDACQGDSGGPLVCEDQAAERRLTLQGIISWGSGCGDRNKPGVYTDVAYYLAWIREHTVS
KLK5 inh: blocks human kallikrein 5 protease activity; Q9Y337; recombinant hK5, fluorogenic AMC substrate cleavage; inhibition, % at 5 µM; 210,000 compounds, 0.59% hits;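 active = inhibition of 40% or more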;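 note: 0% = enzyme controls without compound and 100% = no-enzyme blanks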
Wee1 stabilizer: inhibitors of human Wee1 degradation | 220,000 compounds, 1.2% hits | P30291 | HeLa Luc-Wee1K328M stability, luciferase luminescence; 100% = proteasome inhibitor MG132 effect | reporter increase, % at 5 µM;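 active = activation above the mean of all tested compounds plus 3 SD, set per screening run, cut at about 8.8% in these data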;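 note: cells exposed to compound for 20 h before luminescence read; 0% = DMSO alone and 100% = MG132 at 30 µM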
FXIa inh: inhibitors of human coagulation factor XIa; 220,000 compounds, 0.14% hits; inhibition, % at 5 µM; AID 798; purified FXIa, Boc-Glu-Ala-Arg-AMC fluorogenic substrate;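 active = inhibition of at least 40%; inactive = inhibition below 40%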;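 note: fluorescence of freed AMC excited at 355 nm; 0% = enzyme without compound and 100% = no enzyme blank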
Thrombin inh: blocks human thrombin protease activity. P00734. alpha-thrombin, Boc-VPR-AMC fluorogenic substrate cleavage. inhibition, % at 5 µM. 220,000 compounds, 0.26% hits;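 active = inhibition at or above 40%; inactive = inhibition below 40%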;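 note: 0% = enzyme with no compound and 100% = wells without enzyme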
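Test system: human alpha-thrombin protein / Dosing: one concentration per compound, 5 µM, with 0.2% DMSO / Medium: pH 7.5 Tris-saline with Tween 20 / Benchmarks: no-compound enzyme wells and no-enzyme blanks / Read-out basis: percent inhibition of thrombin substrate cleavage / Timing: reaction at room temperature / Measured by: fluorescence, ex 355 nm, em 460 nm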
Wee1 stab conf: confirmation of human Wee1 degradation inhibitors | shares compounds with Wee1 stabilizer | HeLa Luc-Wee1K328M degradation, luminescence; vehicle 0%, proteasome-blocked wells 100% | activation, % at 5 µM | 1,100 compounds, 4% hits; in the data active = activation above about 8.9%
Starred values were filed as active, the others as inactive; x = not tested or not shown.

SMILES	FXIIa inh	KLK5 inh	Wee1 stabilizer	FXIa inh	Thrombin inh	Wee1 stab conf
Cc1cccc(NC(=O)c2ccc(NCC3CCCO3)c([N+](=O)[O-])c2)n1 (stereo not given)	0	-15	11*	-1	2	5
c1ccc(Cn2nnc3c(NCCN4CCOCC4)ncnc32)cc1	13	20	2	22	31	x
Cc1ccc(Cc2cnc(NC(=O)c3cccs3)s2)cc1	18	7	4	-2	-5	x
CCSc1nn2c(=O)c3ccccc3nc2s1	23	-2	15*	3	2	1
Cc1ccc(S(=O)(=O)C2(C(=O)Nc3ccc(Br)cc3)CC2)cc1	8	0	14*	1	10	2
CCOC(=O)c1cnc(SCC#N)nc1N	1	0	13*	-1	-3	-2
Cc1ccc(Cl)c(OCC(=O)Nc2ccc3c(c2)OCCO3)c1	8	-3	8	-3	-5	x
O=c1/c(=C/c2ccc(O)cc2)sc2n1CCCN=2	10	0	2	2	-2	x
Clc1cccc(NCc2ccccc2)n1	9	-3	27*	0	3	-1
CCCCCCOc1ccc(/C(N)=N/O)cc1	9	1	-1	1	4	x
Clc1ccc(/C=C\c2nccc3c2[nH]c2ccccc23)cc1	-5	-9	12*	-9	-16	1
Fc1ccc(CSc2ccc3nnc(-c4cccnc4)n3n2)cc1	4	-2	-1	-2	-10	x
Cc1ccccc1-n1cc(-c2ccc(Br)cc2)nc1SCC(N)=O	16	46*	13*	28	19	3
Cc1ccc(C)c(C(=O)NC(C)CCc2ccccc2)c1 (stereo not given)	5	-4	16*	-2	15	-4
COc1ccc(-c2noc(CN(C)Cc3ccc(C)o3)n2)cc1	3	x	12*	-4	-5	3
CSc1ccc(/C=N/n2c(Cc3ccc(Br)cc3)n[nH]c2=S)cc1	9	-1	11*	-6	-26	6
COc1cccc(CNS(=O)(=O)/C=C/c2ccc3c(c2)OCO3)c1	18	13	-1	4	2	x
Cc1ccnn1Cc1cc(C(=O)O)c2ccccc2n1	8	0	1	-2	0	x
CC1(C)Cc2nc3oc4c(SCC(N)=O)ncnc4c3cc2CO1	5	-2	-1	1	3	x
Cc1ccc(C(=O)COC(=O)CCCC(=O)Nc2cc(C(F)(F)F)ccc2Cl)cc1C	15	-1	0	13	14	x
COC(=O)c1ccccc1N=Nc1c(N)[nH][nH]c1=O	10	3	18*	4	1	1
COc1cc(NCCCC(C)N)c2ncccc2c1 (stereo not given)	7	-9	29*	3	0	0
C=CCNC(=S)N/N=C/c1ccc(C)cc1C	7	-1	-1	3	-3	x
COc1ccc(NC(=S)Nc2ccccc2C(F)(F)F)cc1	5	-8	17*	-4	5	1
CC1CCCCN1CC(=O)NC(=O)NCc1ccccc1 (stereo not given)	4	-23	18*	-3	-6	5
SMILES	FXIIa inh	KLK5 inh	Wee1 stabilizer	FXIa inh	Thrombin inh	Wee1 stab conf
O=C(N/N=C/C1=Cc2ccccc2OC1)c1ccncc1	10	0	13*	0	4	-1
CCOn1c(SCC)nc2ccccc2c1=O	12	-18	2	7	1	x
O=c1cc(CSc2nnc(NC3CCCCC3)s2)nc2sccn12	2	-5	0	-1	-9	x
CC(=O)N/C(=N\OCc1ccccc1Cl)c1nonc1NC(C)=O	9	-22	3	0	-4	x
Cc1cc(CN2CCCC(CO)(Cc3cccc(Cl)c3)C2)n[nH]1 (stereo not given)	4	x	14*	0	-8	0
CCN1CCN(S(=O)(=O)c2ccc(Oc3ccccc3OC)cc2)CC1	9	3	2	-3	-7	x
COC(=O)CSc1nc2cc(OC)ccc2n1C	11	1	-2	7	3	x
CCN(CC)c1ccc(NC(=O)c2cnccn2)cc1S(=O)(=O)Nc1ccc(OC)cc1	7	-12	12*	1	-6	3
CC(C)(CO)NCC#Cc1ccccc1	10	x	-1	3	-2	x
Cc1nc2ccccc2c(=O)n1NC(=O)C1CC1C (stereo not given)	11	-4	-1	1	-5	x
COc1ccc(NC(=O)COC(=O)Cc2ccccc2[N+](=O)[O-])cc1OC	9	-4	31*	-6	-1	1
Cc1ccc(S(=O)(=O)N2CCC(C(=O)NNC(=O)C3CC3)CC2)cc1Cl	8	-4	4	-7	-4	x
CCCc1nc2ccccc2n1Cc1ccccc1OC	6	6	2	4	-6	x
O=C(Nc1ccc(S(=O)(=O)NCc2cccnc2)cc1)c1ccco1	1	-5	0	-8	-2	x
CC1CN(CC(=O)Nc2ccc([N+](=O)[O-])cc2Br)CC(C)O1 (stereo not given)	7	2	-1	3	-1	x
CC(=O)c1cccc(NC(=O)C2CC(c3ccc(F)cc3)=NO2)c1 (stereo not given)	-5	-10	26*	-1	7	-3
OC[C@@H]1CCCN1Cc1nc(-c2cccs2)no1	7	x	11*	-2	-2	2
COCCOc1cnn(-c2cc(Oc3ccc(C)cc3)ncn2)c(=O)c1Cl	19	7	12*	11	4	4
COc1ccc(CC(=O)NNC(=O)c2cccnc2)cc1OC	9	4	5	1	-9	x
C#CCOCCOCCOCCNc1nc(N2CCN(C(=O)[C@H](CCC(=O)O)n3cc(C(N)CC(C)C)nn3)CC2)nc(N2CCN(C(=O)[C@H](CCC(=O)O)n3cc(C(N)CC(C)C)nn3)CC2)n1 (stereo not given in full)	8	6	12*	4	3	-2
O=C(c1cc(S(=O)(=O)N2CCC3(CC2)OCCO3)ccc1F)N1CCCCC1	5	-4	2	-1	9	x
CCCCNC(=O)C1(NC(=O)Nc2ccc(C)cc2)CCCCC1	5	-4	5	-5	-8	x
COc1cc2c(cc1OC)C(C)N(C(=O)c1sc(-c3cnccn3)nc1C)CC2 (stereo not given)	2	1	-1	0	-5	x
Cc1ccc(NC(=O)CSc2nnc(-c3cccs3)o2)cc1S(=O)(=O)N(C)C	2	x	21*	-1	-3	2
